The record followed here is ChEMBL document CHEMBL1124349, “Novel benzodiazepine receptor partial agonists: oxadiazolylimidazobenzodiazepines” (J Med Chem, 1989).

For assay [1], the target named is GABA-A receptor; anion channel (Rattus norvegicus) (UniProt O09028+P15431+P18506+P18508+P19969+P20236+P23574+P23576+P28471+P28473+P30191+P62813+P63079+P63138+Q91ZM7+Q9ES14). The experiment in a line: Ratio of binding affinity to the GABA-A receptor in the presence and absence of GABA. Type of assay: protein-complex assay. In short, it runs like this:
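[3H]-Ro 15-1788 displacement in washed rat cortical membranes (Krebs/HEPES pH 7.4, nipecotic acid 10^-4 M, 30 °C, 60 min) run with and without GABA at 0.3 mM. Nonspecific binding was defined by 3 μM clonazepam, and read-out was filtration with scintillation counting. The value is the ratio of the affinities obtained with GABA and without it.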

Assay [2] concerns the target GABA-A receptor; anion channel. Briefly: Inhibition of [3H]-Ro- 15-1788 binding to GABA-A benzodiazepine receptor of rat cortical membranes. It is filed as cell membranes, Membrane. In short, it runs like this: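 Rat (Sprague–Dawley, 250-300 g) cortical membranes, water-washed and frozen at -20 °C ≥18 h, then washed repeatedly in Krebs/HEPES pH 7.4. Incubated with 0.2-0.5 mg protein, [3H]-Ro 15-1788 (5 nM stock added), 10^-4 M nipecotic acid, 30 °C for 60 min. Nonspecific binding with 3 μM clonazepam. Filtration, scintillation counting.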

Assay [3] addresses GABA-A receptor; anion channel. Briefly: Inhibition of radiolabeled antagonist [3H]-Ro- 15-1788 binding to benzodiazepine receptor from rat cortical membranes. Type of assay: cell membranes, Membrane. The method in brief: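 Rat (Sprague–Dawley, 250-300 g) cortical membranes, water-washed and frozen at -20 °C ≥18 h, then washed repeatedly in Krebs/HEPES pH 7.4. Nonspecific binding with 3 μM clonazepam. Filtration, scintillation counting.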

Broadly, the IC50 is the concentration that gives 50% inhibition.

Structures are written as SMILES.

In the case of `Cc1noc(-c2ncn3c2CN=C(c2ccccc2)c2ccccc2-3)n1`, the GABA shift in assay [1] came to 1.94. This molecule also returned an IC50 in assay [2] of 24 nM.

Consider `CC(C)c1noc(-c2ncn3c2CN=C(c2ccccc2)c2cc(Cl)ccc2-3)n1`, for which the GABA shift in assay [1] stood at 1.06. This molecule returned an IC50 in assay [3] of 120 nM.

Turning to `CCCc1noc(-c2ncn3c2CN(C)C(=O)c2ccccc2-3)n1`, the GABA shift in assay [1] turned out to be 2.08. In assay [3], this molecule registered an IC50 of 120 nM.

`CCCc1noc(-c2ncn3c2CN=C(c2ccccc2Cl)c2cc(Cl)ccc2-3)n1`: in assay [1], the GABA shift is 2.92. In assay [3], this molecule yielded a concentration for half-maximal inhibition (IC50) of 34 nM.

Turning to `CC(C)(C)OC(=O)c1ncn2c1C1CCCN1C(=O)c1c(Br)cccc1-2` (stereo not drawn), in assay [1], the GABA shift turned out to be 1.34. In assay [3], the IC50 stood at 0.6 nM.

`Cc1nc(-c2ncn3c2CN(C)C(=O)c2ccccc2-3)no1`: the GABA shift in assay [1] is 1.28. In assay [3], the IC50 amounted to 27 nM.

Regarding `CCc1nc(-c2ncn3c2CN=C(c2ccccc2Cl)c2ccccc2-3)no1`, the GABA shift in assay [1] came out at 1.48. Further, the IC50 in assay [3] came out at 13 nM.

`CCc1nc(-c2ncn3c2CN(C)C(=O)c2cc(F)ccc2-3)no1`: in assay [1], the GABA shift came out at 1.84. The half-maximal inhibitory concentration (IC50) in assay [3] amounted to 27 nM.

In the case of `CCc1noc(-c2ncn3c2CN=C(c2ccccc2)c2c(F)cccc2-3)n1`, the GABA shift in assay [1] stood at 2.31. Further, the IC50 in assay [3] came out at 9.8 nM.

Regarding `CC(C)c1nc(-c2ncn3c2CN=C(c2ccccc2)c2ccccc2-3)no1`, the GABA shift in assay [1] was determined as 2.57. Further, the IC50 in assay [3] was found to be 18 nM.

Take `CCCc1nc(-c2ncn3c2CN(C)C(=O)c2c(F)cccc2-3)no1`: in assay [1], the GABA shift amounted to 1.7. In assay [3], the IC50 was found to be 14 nM.

As for `Cc1nc(-c2ncn3c2CN=C(c2ccccc2)c2ccccc2-3)no1`, the GABA shift in assay [1] is 1.56. The same molecule registered an IC50 in assay [3] of 7 nM.

Regarding `Cc1nc(-c2ncn3c2CN=C(c2ccccc2)c2c(F)cccc2-3)no1`, the GABA shift in assay [1] stood at 1.68. The IC50 in assay [3] was 2.4 nM.

`CCCc1nc(-c2ncn3c2CN(C)C(=O)c2c(Cl)cccc2-3)no1`: in assay [1], the GABA shift is 1.41. Besides, in assay [3], the IC50 is 3.8 nM.
